Measured values gathered from unrelated publications.
Organism: Escherichia coli
Effect on: microbial growth

SMILES	test	test system	setting	MIC
O=C1NN=C(N=Cc2ccccc2O)C1=NNn1c(-c2ccccc2)nc2ccccc2c1=O	broth dilution	–	24 h	55.4 µM
CCCCCCC/C=C/C(=O)N1C(=O)/C(=C(\O)CCCC)C(=O)C1CC(C)C (stereo not drawn)	–	K12, K12	–	> 200 µg/mL
Cc1ccc(C)n1-c1ccc(-c2nnc(-c3ccccc3Cl)[nH]2)cc1	broth dilution	ATCC10536	18 h	250 µg/mL
CC(C)Oc1c(NC(=O)c2ccc(NC(=O)[C@H](CC(N)=O)NC(=O)c3ccc(NC(=O)c4cccc([N+](=O)[O-])c4)cc3)cc2)ccc(C(=O)Nc2ccc(C(=O)O)cc2)c1O	–	DSM1116	–	> 64 µg/mL
CCCC(=O)Oc1c(C)c(O)c(C(=O)/C=C/c2ccccc2)c(OC)c1C	broth dilution	ATCC25922	–	5000 µg/mL
O=C(O)c1cn(C2CC2)c2cc(N3CCNCC3)c(F)cc2c1=O	broth dilution	ATCC25922	–	16 µg/mL
O=C(CCCCCC[P+](c1ccccc1)(c1ccccc1)c1ccccc1)Nc1ccc(O)c(O)c1.[Br-]	broth dilution	ATCC25922	18 h	> 32 µg/mL
O=C(Nc1ncc([N+](=O)[O-])s1)c1cccc(C(F)(F)F)c1	–	–	–	< 50 µM
C[C@@H](O)[C@H]1C(=O)N2C(C(=O)O)=C(S[C@@H]3CN[C@H](C(=O)N(C)C)C3)[C@H](C)[C@H]12	broth dilution	KCTC1682	16 h	0.5 µM
CC(C)Oc1c(NC(=O)c2ccc(NC(=O)[C@H](CC(N)=O)NC(=O)c3ccc(NC(=O)C(C)Sc4ccc(C#N)cc4)cc3)cc2)ccc(C(=O)Nc2ccc(C(=O)O)cc2)c1O (stereo partly drawn)	–	DSM1116	–	0.25 µg/mL
N=C(N)c1cccc(OCc2ccc(COc3cccc(C(=N)N)c3)cc2)c1	broth dilution	BW25113	–	> 200 µg/mL
CC(C)Oc1c(NC(=O)c2ccc(NC(=O)[C@H](CC(N)=O)NC(=O)c3ccc(NC(=O)CCc4ccc(C#N)cc4)cc3)cc2)ccc(C(=O)Nc2ccc(C(=O)O)cc2)c1O	–	DSM1116	–	0.125 µg/mL
N=C(N)c1cccc(OCc2cccc(COc3cccc(C(=N)N)c3)c2)c1	broth dilution	BW25113	–	> 200 µg/mL
CCCCCCC#Cc1cncc(-c2nnc(SCc3ccc([N+](=O)[O-])o3)n2C2CC2)c1	–	–	–	≥ 20 µg/mL
CNc1cccc2cc(C(=O)Nc3ccc(C(=O)O)cc3)c(=O)[nH]c12	broth dilution	ATCC25922	–	64 µg/mL
COc1c(C)c(OS(=O)(=O)c2ccc3ccccc3c2)c(C)c(OS(=O)(=O)c2ccc3ccccc3c2)c1C(=O)/C=C/c1ccccc1	broth dilution	ATCC25922	–	5000 µg/mL
Cc1cccc2nc(-c3ccc([N+](=O)[O-])o3)[nH]c12	broth dilution	ATTC25922	–	4 µg/mL
Cc1c(CN(C)C(=O)/C=C/c2cnc3c(c2)CC(NC(=O)OC(C)(C)C)C(=O)N3)oc2ccccc12 (stereo not drawn)	broth dilution	BAA2340	clinical isolate	> 32 µg/mL
CCCCCCC/C=C/C(=O)N1C(=O)/C(=C(/C)O)C(=O)C1CCCCN (stereo not drawn)	–	K12, K12	–	> 200 µg/mL
COc1cccc(-c2nc3ccccc3[nH]2)c1	broth dilution	ATCC25922	–	256 µg/mL
CNC(C)C1CCC(N)C(OC2C(N)CC(N)C(OC3OCC(C)(O)C(NC)C3O)C2O)O1 (stereo not drawn)	broth dilution	ATCC25922	–	0.5 µg/mL
CC(C)Oc1c(NC(=O)c2ccc(NC(=O)[C@H](CC(N)=O)NC(=O)c3ccc(NC(=O)c4ccc5c(c4)COC5=O)cc3)cc2)ccc(C(=O)Nc2ccc(C(=O)O)cc2)c1O	–	DSM1116	–	≤ 0.03 µg/mL
Cc1ccccc1NCc1ccc(Oc2ccccn2)cc1	–	–	–	> 25 µg/mL
Cc1ccc2nc(-c3ccc([N+](=O)[O-])cc3)n(Cc3ccc(Cl)cc3)c2c1	broth dilution	ATCC25922	–	64 µg/mL
N=C(N)c1ccc(OCc2ccc(COc3ccc(C(=N)N)cc3)cc2)cc1	–	BW25113	20 h	> 200 µg/mL
CC(C)Oc1c(NC(=O)c2ccc(NC(=O)[C@H](CC(N)=O)NC(=O)c3ccc(NC(=O)c4cccc(N)c4)cc3)cc2)ccc(C(=O)Nc2ccc(C(=O)O)cc2)c1O	–	DSM1116	–	32 µg/mL
O=c1[nH]cc(F)c(=O)[nH]1	broth dilution	–	24 h	> 32 µg/mL

SMILES	test	test system	setting	MIC
N=C(N)c1ccc(OCc2cccc(COc3ccc(C(=N)N)cc3)c2)cc1	–	BW25113	–	> 200 µg/mL
NCCCNC1CCCCc2c1[nH]c1ccc(Br)cc21 (stereo not drawn)	broth dilution	ATCC25922	–	16 µg/mL
CCCCCCC#Cc1cncc(-c2nnc(SCc3ccc([N+](=O)[O-])o3)n2C)c1	–	–	–	≥ 20 µg/mL
Fc1ccc(NCc2ccc(Oc3ccccn3)cc2)cc1	–	–	–	> 12.5 µg/mL
Cc1ccc2nc(-c3ccc([N+](=O)[O-])cc3)n(Cc3ccccc3Cl)c2c1	broth dilution	ATCC25922	–	32 µg/mL
COc1c(C)c(OC(=O)c2ccccc2)c(C)c(O)c1C(=O)/C=C/c1ccccc1	broth dilution	ATCC25922	–	5000 µg/mL
CSc1ccc(/C=C/c2cc(/C=C3\Sc4ccccc4N3CCCN3CCCC3)c3ccccc3[n+]2C)cc1.[I-]	broth dilution	ATCC25922	–	16 µg/mL
C[C@H](CCC(=O)NCCCNCCCCNCCCN)[C@H]1CC[C@H]2[C@@H]3[C@H](O)C[C@@H]4C[C@H](O)CC[C@]4(C)[C@H]3C[C@H](O)[C@]12C	broth dilution	MG1655	20 h	> 256 µg/mL
CC(C)(O/N=C(\C(=O)N[C@@H]1C(=O)N2C(C(=O)[O-])=C(C[n+]3ccccc3)CS[C@H]12)c1csc(N)n1)C(=O)O	broth dilution	ATCC25922	–	0.25 µg/mL
COc1ccc(-c2nc3ccccc3[nH]2)cc1O	broth dilution	ATCC25922	–	256 µg/mL
N=C(N)c1ccc(OCCCCCCCCCOc2ccc(C(=N)N)cc2)cc1	broth dilution	BW25113	–	> 25 µg/mL
Cc1ccc(C)n1-c1ccc(C(=O)NNC=O)cc1	broth dilution	ATCC10536	18 h	31.2 µg/mL
O=C1NN=C(N=Cc2ccc(O)cc2O)C1=NNn1c(-c2ccccc2)nc2ccccc2c1=O	broth dilution	–	24 h	53.5 µM
CC(C)Oc1c(NC(=O)c2ccc(NC(=O)[C@H](CC(N)=O)NC(=O)c3ccc(NC(=O)c4ccc(C#N)nc4)cc3)cc2)ccc(C(=O)Nc2ccc(C(=O)O)cc2)c1O	–	DSM1116	–	≤ 0.03 µg/mL
Cc1ccc(NCc2ccc(Oc3ccccn3)cc2)cc1	–	–	–	> 25 µg/mL
N=C(N)c1ccc(OCCC(CCOc2ccc(C(=N)N)cc2)c2ccccc2)cc1 (stereo not drawn)	broth dilution	BW25113	–	> 200 µg/mL
CC(C)COc1c(NC(=O)c2ccc(NC(=O)[C@H](CC(N)=O)NC(=O)c3ccc(NC(=O)c4ccc(C#N)cc4)cc3)cc2)ccc(C(=O)Nc2ccc(C(=O)O)cc2)c1O	–	DSM1116	–	0.25 µg/mL
Cc1ccc2nc(-c3c4ccccc4cc4ccccc34)[nH]c2c1	broth dilution	ATCC25922	–	128 µg/mL
N=C(N)c1cccc(OCc2ccccc2COc2cccc(C(=N)N)c2)c1	–	BW25113	–	> 200 µg/mL
Fc1cccc(Cl)c1-c1nc2ccccc2[nH]1	broth dilution	ATCC25922	–	64 µg/mL
CC1=NN(CNc2c(O)c(S(=O)(=O)O)cc3ccccc23)C(=O)C1=NNn1c(-c2ccccc2)nc2ccccc2c1=O	broth dilution	–	24 h	41.8 µM
Cc1ccc(C)n1-c1ccc(-c2nnc(-c3cccc([N+](=O)[O-])c3)[nH]2)cc1	broth dilution	ATCC10536	18 h	250 µg/mL
CCCCCCC/C=C/C(=O)N1C(=O)/C(=C(\O)c2ccc(F)cc2)C(=O)C1CC(C)C (stereo not drawn)	–	K12, K12	–	> 200 µg/mL
N=C(N)c1ccc(OCc2ccc(Br)cc2COc2ccc(C(=N)N)cc2)cc1	broth dilution	ATCC25922	–	> 200 µg/mL
CCOc1ccc(-c2nc3ccccc3n2Cc2ccccc2)cc1	broth dilution	ATCC25922	–	64 µg/mL
CC(C)Oc1c(NC(=O)c2ccc(NC(=O)[C@H](CC(N)=O)NC(=O)c3ccc(NC(=O)c4ccc(C#N)cc4)cc3)cc2)ccc(C(=O)Nc2cccc(C(=O)O)c2)c1O	–	DSM1116	–	0.5 µg/mL
O=C(CCc1cc(O)c(O)c(O)c1)NCCCCCCCC[P+](c1ccccc1)(c1ccccc1)c1ccccc1.[Br-]	broth dilution	ATCC25922	18 h	> 32 µg/mL
